Experimental data gathered from unrelated publications.
Sialidase-4: Sialidase-4 (Homo sapiens, UniProt Q8WWR8)
ache: Acetylcholinesterase (ache, Electrophorus electricus, UniProt O42275)
ALOX15: Polyunsaturated fatty acid lipoxygenase ALOX15 (ALOX15, Homo sapiens, UniProt P16050)

Compound	target	assay	IC50 [µM]
CCCC[C@H]1C(=O)N(C)[C@@H](CCCC)C(=O)N[C@@H](CCCCNC(=O)CN2CCN(CC(=O)O)CCN(CC(=O)O)CC2)C(=O)N[C@H](C(=O)NCC(N)=O)CSCC(=O)N[C@@H](Cc2ccc(O)cc2)C(=O)N(C)[C@@H](C)C(=O)N[C@@H](CC(N)=O)C(=O)N2CCC[C@H]2C(=O)N[C@@H](Cc2c[nH]cn2)C(=O)N[C@@H](CCC(=O)O)C(=O)N2C[C@H](O)C[C@H]2C(=O)N[C@@H](Cc2c[nH]c3ccccc23)C(=O)N[C@@H](CO)C(=O)N[C@@H](Cc2cn(CC(=O)O)c3ccccc23)C(=O)N1C	Programmed cell death 1 ligand 1 (CD274, Homo sapiens, UniProt Q9NZQ7)	ligand displacement, radioligand	0.00245
CCN[C@H]1[C@H]([C@H](O)[C@H](O)CO)OC(C(=O)O)=C[C@@H]1O	Sialidase-4	enzyme activity, inhibitor	> 500
CCN(C)C(=O)Oc1ccc(CCC(=O)N(CC)Cc2ccccc2)cc1OC	ache	enzyme activity, inhibitor, Ellman	13.8
Fc1ccc(-c2nnc(-c3ccc(OCc4cn(Cc5ccc(Cl)cc5)nn4)cc3)o2)cc1	ache	enzyme activity, inhibitor, Ellman	> 100
CCOC(=O)c1ccccc1-c1c2ccc(=O)cc-2oc2cc(OCCCNc3c(-c4ccc(OC(C)=O)cc4)nc4ccccn34)ccc12	ALOX15	enzyme activity, inhibitor, absorbance	> 100
COc1cc(CCC(=O)N2CCC(Cc3ccccc3)CC2)ccc1OC(=O)N(c1ccccc1)c1ccccc1	ache	enzyme activity, inhibitor, Ellman	10.5
CCOC(=O)c1ccccc1-c1c2ccc(=O)cc-2oc2cc(OCCCNc3c(-c4ccc(Cl)cc4)nc4ccccn34)ccc12	ALOX15	enzyme activity, inhibitor, absorbance	78.7
O=C(N1CCC2(CC1)C[C@H](CN1CCCCS1(=O)=O)CCO2)C1(c2ccccc2)CCCC1	ATP-dependent RNA helicase DDX3X (DDX3X, Homo sapiens, UniProt O00571)	ATPase activity, inhibitor	> 50
O=C(O)C1=C[C@H](O)[C@@H](NCc2ccc(-c3ccccc3)cc2)[C@H]([C@H](O)[C@H](O)CO)O1	Sialidase-4	enzyme activity, inhibitor	260
CCN(C)C(=O)Oc1ccc(CCC(=O)N2CCc3ccccc3C2)cc1OC	ache	enzyme activity, inhibitor, Ellman	10.6
COc1ccc(-c2nnc(-c3ccc(OCc4cn(Cc5ccc(Br)cc5)nn4)cc3)o2)cc1	ache	enzyme activity, inhibitor, Ellman	> 100
CC(C)(C)CN[C@H]1[C@H]([C@H](O)[C@H](O)CO)OC(C(=O)O)=C[C@@H]1O	Sialidase-4	enzyme activity, inhibitor	40
CCOC(=O)c1ccccc1-c1c2ccc(=O)cc-2oc2cc(OCCCNc3c(-c4ccc([N+](=O)[O-])cc4)nc4ccccn34)ccc12	ALOX15	enzyme activity, inhibitor, absorbance	> 100
CCCCCCN[C@H]1[C@H]([C@H](O)[C@H](O)CO)OC(C(=O)O)=C[C@@H]1O	Sialidase-4	enzyme activity, inhibitor	> 500
CN1CC[C@@]2(C)c3cc(OC(=O)Nc4ccccc4)ccc3N(C)[C@@H]12	Aldehyde dehydrogenase 1A1 (ALDH1A1, Homo sapiens, UniProt P00352)	enzyme activity, inhibitor, fluorescence	< 10
CC(C)Cc1cn([C@H]2[C@H]([C@H](O)[C@H](O)CO)OC(C(=O)O)=C[C@@H]2O)nn1	Sialidase-4	enzyme activity, inhibitor	> 500
CC(C)(C)OC(=O)NC1CCCN(C(=O)/C=C/c2ccc([N+](=O)[O-])cc2)C1 (centres unmarked)	ache	enzyme activity, inhibitor, Ellman	> 50
